Measurements: ChEMBL document CHEMBL1157749, “Novel N2-substituted pyrazolo[3,4-d]pyrimidine adenosine A3 receptor antagonists: inhibition of A3-mediated human glioblastoma cell proliferation” (J Med Chem, 2010)
One block for each molecule: values may come before it. Activity calls are given as the source filed them. No cut-off for these calls is given here.

Assays:
Adenosine receptor A1 = target: T1, Adenosine receptor A1 (Homo sapiens, UniProt P30542); assay: Displacement of [3H]DPCPX from human adenosine A1 receptor expressed in CHO cells; assay type: cell-based
T1 sequence (P30542 whole entry): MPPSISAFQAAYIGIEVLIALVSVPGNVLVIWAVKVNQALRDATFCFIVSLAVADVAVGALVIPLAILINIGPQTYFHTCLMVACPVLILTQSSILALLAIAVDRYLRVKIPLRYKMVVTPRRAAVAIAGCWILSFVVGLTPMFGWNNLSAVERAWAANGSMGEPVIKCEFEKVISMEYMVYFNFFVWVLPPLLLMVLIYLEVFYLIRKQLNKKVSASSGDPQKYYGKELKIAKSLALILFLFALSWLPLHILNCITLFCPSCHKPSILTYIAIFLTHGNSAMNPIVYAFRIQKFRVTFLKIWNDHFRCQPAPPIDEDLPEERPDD

Adenosine receptor A2a = Adenosine receptor A2a (Homo sapiens, UniProt P29274); assay: biochemical; assay type: cell-based, CHO
Adenosine receptor A2a, sequence (P29274 whole entry): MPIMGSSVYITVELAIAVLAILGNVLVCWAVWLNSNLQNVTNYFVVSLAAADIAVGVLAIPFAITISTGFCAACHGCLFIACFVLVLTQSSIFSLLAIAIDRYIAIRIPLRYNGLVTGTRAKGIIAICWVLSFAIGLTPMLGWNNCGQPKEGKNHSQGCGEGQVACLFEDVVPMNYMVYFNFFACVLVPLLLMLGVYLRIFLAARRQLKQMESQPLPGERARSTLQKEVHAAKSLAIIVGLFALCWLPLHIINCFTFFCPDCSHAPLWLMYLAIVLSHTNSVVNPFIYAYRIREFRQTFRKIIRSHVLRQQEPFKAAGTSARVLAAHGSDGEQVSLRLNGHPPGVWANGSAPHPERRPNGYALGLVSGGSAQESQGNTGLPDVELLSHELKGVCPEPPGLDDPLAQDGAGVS

Adenosine receptor A3 [1] = target: T2, Adenosine receptor A3 (Homo sapiens, UniProt P0DMS8); assay: biochemical; assay type: cell-based, CHO
T2 sequence (P0DMS8 whole entry): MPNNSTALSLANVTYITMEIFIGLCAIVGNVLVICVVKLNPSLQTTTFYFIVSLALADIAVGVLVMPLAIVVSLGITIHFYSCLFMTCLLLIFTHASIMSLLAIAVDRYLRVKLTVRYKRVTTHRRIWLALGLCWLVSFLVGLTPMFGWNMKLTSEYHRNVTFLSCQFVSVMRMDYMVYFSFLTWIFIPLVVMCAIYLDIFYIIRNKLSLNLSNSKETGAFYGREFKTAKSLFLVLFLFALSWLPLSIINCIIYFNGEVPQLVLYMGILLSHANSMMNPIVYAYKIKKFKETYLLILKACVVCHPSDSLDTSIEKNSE

[2] = target: T3, Adenosine deaminase (Bos taurus) (UniProt P56658); assay: Inhibition of bovine spleen adenosine deaminase at 10 uM after 2 mins by spectrophotometry
T3 sequence (whole entry): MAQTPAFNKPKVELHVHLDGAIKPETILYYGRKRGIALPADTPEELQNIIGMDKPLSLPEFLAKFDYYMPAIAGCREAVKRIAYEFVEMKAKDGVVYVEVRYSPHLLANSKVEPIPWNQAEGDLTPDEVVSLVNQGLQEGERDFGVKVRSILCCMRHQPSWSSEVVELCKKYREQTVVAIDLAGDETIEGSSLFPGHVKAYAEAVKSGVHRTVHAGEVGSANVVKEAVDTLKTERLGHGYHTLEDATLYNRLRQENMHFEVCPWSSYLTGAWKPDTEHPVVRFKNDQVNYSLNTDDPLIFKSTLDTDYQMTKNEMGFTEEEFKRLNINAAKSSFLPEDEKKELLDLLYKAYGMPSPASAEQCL
Method in brief: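 Bovine spleen ADA at 0.3 nM with 50 μM adenosine in 50 mM potassium phosphate, pH 7.2, at 30 °C. Inhibitor is tested at 10 μM with final DMSO ≤4%. Deamination is followed as the change in A262 over 2 min, against a substrate-free blank.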

U-87 MG [3] = assay: Inhibition of Cl-IB-MECA-mediated human U87MG cell proliferation after 48 hrs by trypan blue exclusion assay; assay type: functional, cell-based, U-87MG ATCC
Method in brief: (§1)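 U87MG cells in RPMI/10% FBS are arrested in G1 (0.5% FBS, 48 h). They are then treated 48 h with Cl-IB-MECA 100 nM or IB-MECA 12 nM, with or without antagonist at 0.1–10 nM or 0.01–5 nM. Live cells are counted by 0.4% trypan blue exclusion in a haemocytometer and expressed as % of control, mean ± SEM.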

U-87 MG [4] = assay: Inhibition of IBMECA-mediated human U87MG cell proliferation after 48 hrs by trypan blue exclusion assay; assay type: functional, cell-based, U-87MG ATCC; method in brief: as §1
U-87MG ATCC [5] = assay: Antiproliferative activity against human U87MG cell proliferation at 0.1 to 10 nM after 48 hrs by trypan exclusion assay; assay type: functional, cell-based; method in brief: as §1
Adenosine receptor A2b = target: T4, Adenosine receptor A2b (Homo sapiens, UniProt P29275); assay: Antagonist activity human recombinant adenosine A2B receptor expressed in CHO cells assessed as inhibition of NECA-mediated [3H]cAMP accumulation treated 15 mins before NECA challenge measured after 30 mins by liquid scintillation spectrometry; assay type: functional, cell-based
T4 sequence (P29275 whole entry): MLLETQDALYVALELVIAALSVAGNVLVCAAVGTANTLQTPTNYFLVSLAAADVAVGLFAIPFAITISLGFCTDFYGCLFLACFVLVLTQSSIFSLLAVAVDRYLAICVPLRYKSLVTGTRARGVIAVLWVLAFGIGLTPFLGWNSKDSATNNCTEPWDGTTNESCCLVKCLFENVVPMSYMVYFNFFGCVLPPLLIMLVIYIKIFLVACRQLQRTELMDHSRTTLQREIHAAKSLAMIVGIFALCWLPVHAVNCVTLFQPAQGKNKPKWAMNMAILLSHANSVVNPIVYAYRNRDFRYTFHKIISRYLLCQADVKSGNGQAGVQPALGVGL
Method in brief: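 CHO cells stably expressing hA2B are pre-incubated 15 min at 37 °C in DMEM with ADA 1 U/mL and Ro 20-1724 20 μM. […] Cells are lysed in 0.4 N HCl. cAMP is measured by [3H]cAMP competition with bovine adrenal binding protein (150 min, 0 °C), with filtration and scintillation counting. Mean ± SEM, four experiments in triplicate.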

Adenosine receptor A3 [6] = target: T2, Adenosine receptor A3; assay: Antagonist activity human recombinant adenosine A3 receptor expressed in CHO cells assessed as blockade of NECA-mediated inhibition of forskolin-stimulated [3H]cAMP production treated 15 mins before NECA challenge measured after 30 mins by liquid scintillation spectrometry; assay type: functional, cell-based
Method in brief: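 hA3-expressing CHO cells are pre-incubated 15 min at 37 °C with ADA 1 U/mL and Ro 20-1724 20 μM. […] HCl lysates are assayed for cAMP by [3H]cAMP/binding-protein competition with scintillation read-out. IC50 is reported as mean ± SEM of four experiments in triplicate.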

Adenosine receptor A3 [7] = target: T2, Adenosine receptor A3; assay: Antagonist activity at adenosine A3 receptor in human U87MG cells assessed as inhibition of Cl-IB-MECA-mediated ERK1/2 phosphorylation after 30 mins by ELISA; assay type: functional, cell-based, U-87MG ATCC
[8] = target: T5, Mitogen-activated protein kinase; ERK1/ERK2 (Homo sapiens) (UniProt P27361+P28482); assay: Modulation of ERK1/2 phosphorylation in human U87MG cells at 0.25 to 10 nM after 30 mins by ELISA; assay type: cell-based; settings: U-87MG ATCC
T5 sequence (P27361 whole entry, looked up): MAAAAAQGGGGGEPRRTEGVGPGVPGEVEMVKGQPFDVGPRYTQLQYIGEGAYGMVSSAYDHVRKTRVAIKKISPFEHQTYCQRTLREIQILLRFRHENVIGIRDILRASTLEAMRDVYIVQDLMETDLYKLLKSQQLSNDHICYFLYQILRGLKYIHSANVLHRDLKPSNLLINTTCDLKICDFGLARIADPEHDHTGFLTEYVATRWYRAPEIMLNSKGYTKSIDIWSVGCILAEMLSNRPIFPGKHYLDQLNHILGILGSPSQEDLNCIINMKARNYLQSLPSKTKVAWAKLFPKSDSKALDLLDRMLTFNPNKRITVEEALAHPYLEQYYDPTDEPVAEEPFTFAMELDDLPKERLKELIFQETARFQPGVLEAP
T5 sequence (P28482 whole entry, looked up): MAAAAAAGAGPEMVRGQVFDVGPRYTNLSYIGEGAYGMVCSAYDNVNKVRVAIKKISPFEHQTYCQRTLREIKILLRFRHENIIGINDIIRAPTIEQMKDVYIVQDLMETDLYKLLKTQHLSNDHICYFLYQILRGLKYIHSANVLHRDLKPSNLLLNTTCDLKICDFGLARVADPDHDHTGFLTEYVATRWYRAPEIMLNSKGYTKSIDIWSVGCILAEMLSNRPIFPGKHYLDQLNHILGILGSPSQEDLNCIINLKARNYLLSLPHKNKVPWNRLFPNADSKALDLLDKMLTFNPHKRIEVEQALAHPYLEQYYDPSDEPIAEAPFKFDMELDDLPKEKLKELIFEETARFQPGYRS

[9] = Octanol-water partition coefficient, log P of the compound; assay type: physicochemical
U-87MG ATCC [10] = assay: Antiproliferative activity against human U87MG cell proliferation at 0.01 to 5 nM after 48 hrs by trypan exclusion assay; assay type: functional, cell-based; method in brief: as §1
[11] = target: T5, Mitogen-activated protein kinase; ERK1/ERK2 (Homo sapiens); assay: Modulation of ERK1/2 phosphorylation in human U87MG cells at 0.05 to 1 nM after 30 mins by ELISA; assay type: cell-based; settings: U-87MG ATCC

SMILES: COc1ccc(NC(=O)Nc2nc(-c3ccccc3)nc3nn(CCc4ccccc4)cc23)cc1
Ki (Adenosine receptor A1): > 10000 nM
Ki (Adenosine receptor A2a): > 10000 nM
Ki (Adenosine receptor A3 [1]): > 1000 nM

SMILES: Nc1nc(-c2ccccc2)nc2nn(CCc3ccccc3)cc12
Ki (Adenosine receptor A1): 2500 nM
Ki (Adenosine receptor A2a): 1000 nM
Ki (Adenosine receptor A3 [1]): 503 nM
inhibition [2]: inactive

SMILES: COc1ccc(C(=O)Nc2nc(-c3ccccc3)nc3nn(Cc4ccccc4)cc23)cc1
Ki (Adenosine receptor A1): > 10000 nM
Ki (Adenosine receptor A2a): > 10000 nM
Ki (Adenosine receptor A3 [1]): 22.1 nM

SMILES: Cn1cc2c(N)nc(-c3ccccc3)nc2n1
Ki (Adenosine receptor A1): 585 nM
Ki (Adenosine receptor A2a): > 10000 nM
Ki (Adenosine receptor A3 [1]): 922 nM
inhibition [2]: inactive

SMILES: O=C(Nc1nc(-c2ccccc2)nc2nn(CCc3ccccc3)cc12)c1cccc(Cl)c1
Ki (Adenosine receptor A1): 1050 nM
Ki (Adenosine receptor A2a): 314 nM
Ki (Adenosine receptor A3 [1]): 22.3 nM

SMILES: Nc1nc(-c2ccccc2)nc2nn(Cc3ccccc3)cc12
Ki (Adenosine receptor A1): 312 nM
Ki (Adenosine receptor A2a): 121 nM
Ki (Adenosine receptor A3 [1]): 93 nM
inhibition [2]: inactive

SMILES: COc1ccc(C(=O)Nc2nc(-c3ccccc3)nc3nn(CCc4ccccc4)cc23)cc1
Ki (Adenosine receptor A1): 2400 nM
Ki (Adenosine receptor A2a): 1140 nM
Ki (Adenosine receptor A3 [1]): 45.2 nM

SMILES: COc1ccc(NC(=O)Nc2nc(-c3ccccc3)nc3nn(Cc4ccccc4)cc23)cc1
Ki (Adenosine receptor A1): > 10000 nM
Ki (Adenosine receptor A2a): > 10000 nM
Ki (Adenosine receptor A3 [1]): 2.9 nM
inhibition [2]: inactive
IC50 (Adenosine receptor A2b): 1470 nM
IC50 (Adenosine receptor A3 [6]): 8.2 nM

SMILES: O=C(Nc1ncnc2nn(Cc3ccccc3)cc12)c1ccccc1
Ki (Adenosine receptor A1): > 10000 nM
Ki (Adenosine receptor A2a): > 10000 nM
Ki (Adenosine receptor A3 [1]): > 1000 nM

SMILES: COc1ccc(C(=O)Nc2nc(-c3ccccc3)nc3nn(C)cc23)cc1
Ki (Adenosine receptor A1): 1040 nM
Ki (Adenosine receptor A2a): 3180 nM
Ki (Adenosine receptor A3 [1]): 0.18 nM
inhibition [2]: inactive
IC50 (U-87 MG [3]): 0.091 nM
IC50 (U-87 MG [4]): 0.057 nM
Activity (U-87MG ATCC [10]): inactive
IC50 (Adenosine receptor A2b): 53.9 nM
IC50 (Adenosine receptor A3 [6]): 2.4 nM
IC50 (Adenosine receptor A3 [7]): 0.061 nM
Activity [11]: inactive
logP [9]: 4

SMILES: O=C(Nc1ncnc2nn(Cc3ccccc3)cc12)c1cccc(Cl)c1
Ki (Adenosine receptor A1): > 10000 nM
Ki (Adenosine receptor A2a): 4900 nM
Ki (Adenosine receptor A3 [1]): > 1000 nM

SMILES: O=C(Nc1nc(-c2ccccc2)nc2nn(Cc3ccccc3)cc12)c1ccccc1
Ki (Adenosine receptor A1): 53 nM
Ki (Adenosine receptor A2a): 181 nM
Ki (Adenosine receptor A3 [1]): 3 nM
inhibition [2]: inactive
IC50 (Adenosine receptor A2b): 272 nM
IC50 (Adenosine receptor A3 [6]): 53 nM

SMILES: O=C(Nc1nc(-c2ccccc2)nc2nn(Cc3ccccc3)cc12)c1cccc(Cl)c1
Ki (Adenosine receptor A1): > 10000 nM
Ki (Adenosine receptor A2a): > 10000 nM
Ki (Adenosine receptor A3 [1]): 3.7 nM
inhibition [2]: inactive
IC50 (Adenosine receptor A2b): 1330 nM
IC50 (Adenosine receptor A3 [6]): 7.6 nM

SMILES: COc1ccc(C(=O)Nc2ncnc3nn(Cc4ccccc4)cc23)cc1
Ki (Adenosine receptor A1): > 10000 nM
Ki (Adenosine receptor A2a): > 10000 nM
Ki (Adenosine receptor A3 [1]): > 1000 nM

SMILES: O=C(Nc1nc(-c2ccccc2)nc2nn(CCc3ccccc3)cc12)c1ccccc1
Ki (Adenosine receptor A1): 27 nM
Ki (Adenosine receptor A2a): 227 nM
Ki (Adenosine receptor A3 [1]): 43.7 nM

More lines, main results first:

Ki (Adenosine receptor A1): > 10000 nM
Ki (Adenosine receptor A2a): > 10000 nM
Ki (Adenosine receptor A3 [1]): 358 nM
inhibition [2]: inactive
SMILES: COc1ccc(NC(=O)Nc2nc(-c3ccccc3)nc3nn(C)cc23)cc1

Ki (Adenosine receptor A1): > 10000 nM
Ki (Adenosine receptor A2a): > 10000 nM
Ki (Adenosine receptor A3 [1]): 121 nM
SMILES: O=C(Nc1cccc(Cl)c1)Nc1nc(-c2ccccc2)nc2nn(Cc3ccccc3)cc12

Ki (Adenosine receptor A1): > 10000 nM
Ki (Adenosine receptor A2a): > 10000 nM
Ki (Adenosine receptor A3 [1]): 20.9 nM
inhibition [2]: inactive
SMILES: Cn1cc2c(NC(=O)Nc3ccccc3)nc(-c3ccccc3)nc2n1

Ki (Adenosine receptor A1): 334 nM
Ki (Adenosine receptor A2a): 728 nM
Ki (Adenosine receptor A3 [1]): 0.6 nM
inhibition [2]: inactive
IC50 (U-87 MG [3]): 0.17 nM
IC50 (U-87 MG [4]): 0.41 nM
IC50 (Adenosine receptor A2b): 49.8 nM
IC50 (Adenosine receptor A3 [6]): 1.9 nM
IC50 (Adenosine receptor A3 [7]): 0.74 nM
Activity [8]: inactive
logP [9]: 3.8
SMILES: Cn1cc2c(NC(=O)c3ccccc3)nc(-c3ccccc3)nc2n1
Activity (U-87MG ATCC [5]): inactive

Ki (Adenosine receptor A1): > 10000 nM
Ki (Adenosine receptor A2a): > 10000 nM
Ki (Adenosine receptor A3 [1]): > 1000 nM
SMILES: O=C(Nc1cccc(Cl)c1)Nc1nc(-c2ccccc2)nc2nn(CCc3ccccc3)cc12

Ki (Adenosine receptor A1): 1700 nM
Ki (Adenosine receptor A2a): 96 nM
Ki (Adenosine receptor A3 [1]): 36.3 nM
SMILES: O=C(Nc1ccccc1)Nc1nc(-c2ccccc2)nc2nn(CCc3ccccc3)cc12

Ki (Adenosine receptor A1): 290 nM
Ki (Adenosine receptor A2a): > 10000 nM
Ki (Adenosine receptor A3 [1]): 2.9 nM
inhibition [2]: inactive
IC50 (Adenosine receptor A2b): 1320 nM
IC50 (Adenosine receptor A3 [6]): 5.7 nM
SMILES: O=C(Nc1ccccc1)Nc1nc(-c2ccccc2)nc2nn(Cc3ccccc3)cc12

Ki (Adenosine receptor A1): 922 nM
Ki (Adenosine receptor A2a): > 10000 nM
Ki (Adenosine receptor A3 [1]): 29.1 nM
inhibition [2]: inactive
SMILES: Cn1cc2c(NC(=O)Nc3cccc(Cl)c3)nc(-c3ccccc3)nc2n1

Ki (Adenosine receptor A1): 1080 nM
Ki (Adenosine receptor A2a): 886 nM
Ki (Adenosine receptor A3 [1]): 5.9 nM
inhibition [2]: inactive
SMILES: Cn1cc2c(NC(=O)c3cccc(Cl)c3)nc(-c3ccccc3)nc2n1
